Measured values taken from ChEMBL document CHEMBL3046615, “Isolation of nematicidal compounds from Tagetes patula L. yellow flowers: structure-activity relationship studies against cyst nematode Heterodera zeae infective stage larvae” (2011).
Calls of active or inactive are those of the source. The calls are words filed in the database; no cut-off is given here.

Tests used:
Heterodera zeae [1] = assay: Nematicidal activity against Heterodera zeae infective stage larvae assessed as nematode mortality at 0.5% under light conditions measured 72 hr post dose by stereoscopic microscopy; format: functional
Method in brief: (§1)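 Freshly hatched H. zeae second-stage juveniles, 100 per Petri plate, three replicates. Samples in MeOH, DMSO or water were tested in glass cavity blocks; petroleum ether samples were dried onto the block and larvae transferred on agar pieces. Percentages are dilutions of 30 mg/mL stocks (extracts/fractions) or 1 mg/mL stocks (pure compounds). Incubated at 28 ± 2 °C in light or dark box; mortality averaged over three replicates.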

Heterodera zeae [2] = assay: Nematicidal activity against Heterodera zeae infective stage larvae assessed as nematode mortality at 0.5% under light conditions measured 48 hr post dose by stereoscopic microscopy; format: functional; method in brief: as §1
Heterodera zeae [3] = assay: Nematicidal activity against Heterodera zeae infective stage larvae assessed as nematode mortality at 1% under dark conditions measured 24 hr post dose by stereoscopic microscopy; format: functional; method in brief: as §1
Heterodera zeae [4] = assay: Nematicidal activity against Heterodera zeae infective stage larvae assessed as nematode mortality at 0.125% under light conditions measured 48 hr post dose by stereoscopic microscopy; format: functional; method in brief: as §1
Heterodera zeae [5] = assay: Nematicidal activity against Heterodera zeae infective stage larvae assessed as nematode mortality at 0.25% under light conditions measured 48 hr post dose by stereoscopic microscopy; format: functional; method in brief: as §1
Heterodera zeae [6] = assay: Nematicidal activity against Heterodera zeae infective stage larvae assessed as nematode mortality at 0.125% under light conditions measured 24 hr post dose by stereoscopic microscopy; format: functional; method in brief: as §1
Heterodera zeae [7] = assay: Nematicidal activity against Heterodera zeae infective stage larvae assessed as nematode mortality at 0.25% under light conditions measured 24 hr post dose by stereoscopic microscopy; format: functional; method in brief: as §1
Heterodera zeae [8] = assay: Nematicidal activity against Heterodera zeae infective stage larvae assessed as nematode mortality at 0.5% under light conditions measured 24 hr post dose by stereoscopic microscopy; format: functional; method in brief: as §1
Heterodera zeae [9] = assay: Nematicidal activity against Heterodera zeae infective stage larvae assessed as nematode mortality at 1% under light conditions measured 24 hr post dose by stereoscopic microscopy; format: functional; method in brief: as §1
Heterodera zeae [10] = assay: Nematicidal activity against Heterodera zeae infective stage larvae assessed as nematode mortality at 0.125% under dark conditions measured 5 to 60 min post dose by stereoscopic microscopy; format: functional, organism-based
Method in brief: (§2)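 H. zeae freshly hatched second-stage juveniles, 100 per plate, three replicates, at 28 ± 2 °C under light or in a dark box. Dilutions are % of a stock: 30 mg/mL for extracts/fractions, 1 mg/mL for pure compounds. Methanol-, DMSO- or water-soluble samples were tested in glass cavity blocks. Petroleum ether-soluble samples were air-dried in the block and covered with agar pieces bearing cultured larvae. Mortality was followed over 5–60 min; each value is the mean of three experiments.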

Heterodera zeae [11] = assay: Nematicidal activity against Heterodera zeae infective stage larvae assessed as nematode mortality at 0.25% under dark conditions measured 5 to 60 min post dose by stereoscopic microscopy; format: functional, organism-based; method in brief: as §2
Heterodera zeae [12] = assay: Nematicidal activity against Heterodera zeae infective stage larvae assessed as nematode mortality at 0.5% under dark conditions measured 5 to 60 min post dose by stereoscopic microscopy; format: functional, organism-based; method in brief: as §2
Heterodera zeae [13] = assay: Nematicidal activity against Heterodera zeae infective stage larvae assessed as nematode mortality at 1% under dark conditions measured 5 to 60 min post dose by stereoscopic microscopy; format: functional, organism-based; method in brief: as §2
Heterodera zeae [14] = assay: Nematicidal activity against Heterodera zeae infective stage larvae assessed as nematode mortality at 2% under dark conditions measured 5 to 60 min post dose by stereoscopic microscopy; format: functional, organism-based; method in brief: as §2
Heterodera zeae [15] = assay: Nematicidal activity against Heterodera zeae infective stage larvae assessed as nematode mortality at 5% under dark conditions measured 5 to 60 min post dose by stereoscopic microscopy; format: functional, organism-based; method in brief: as §2
Heterodera zeae [16] = assay: Nematicidal activity against Heterodera zeae infective stage larvae assessed as nematode mortality at 0.125% under light conditions measured 5 to 60 min post dose by stereoscopic microscopy; format: functional, organism-based; method in brief: as §2
Heterodera zeae [17] = assay: Nematicidal activity against Heterodera zeae infective stage larvae assessed as nematode mortality at 0.25% under light conditions measured 5 to 60 min post dose by stereoscopic microscopy; format: functional, organism-based; method in brief: as §2
Heterodera zeae [18] = assay: Nematicidal activity against Heterodera zeae infective stage larvae assessed as nematode mortality at 0.5% under light conditions measured 5 to 60 min post dose by stereoscopic microscopy; format: functional, organism-based; method in brief: as §2
Heterodera zeae [19] = assay: Nematicidal activity against Heterodera zeae infective stage larvae assessed as nematode mortality at 1% under light conditions measured 5 to 60 min post dose by stereoscopic microscopy; format: functional, organism-based; method in brief: as §2
Heterodera zeae [20] = assay: Nematicidal activity against Heterodera zeae infective stage larvae assessed as nematode mortality at 2% under light conditions measured 5 to 60 min post dose by stereoscopic microscopy; format: functional, organism-based; method in brief: as §2
Heterodera zeae [21] = assay: Nematicidal activity against Heterodera zeae infective stage larvae assessed as nematode mortality at 5% under light conditions measured 5 to 60 min post dose by stereoscopic microscopy; format: functional, organism-based; method in brief: as §2
Heterodera zeae [22] = assay: Nematicidal activity against Heterodera zeae infective stage larvae assessed as nematode mortality at 0.125% under dark conditions measured 48 hr post dose by stereoscopic microscopy; format: functional; method in brief: as §1
Heterodera zeae [23] = assay: Nematicidal activity against Heterodera zeae infective stage larvae assessed as nematode mortality at 0.25% under dark conditions measured 48 hr post dose by stereoscopic microscopy; format: functional; method in brief: as §1
Heterodera zeae [24] = assay: Nematicidal activity against Heterodera zeae infective stage larvae assessed as nematode mortality at 0.125% under dark conditions measured 24 hr post dose by stereoscopic microscopy; format: functional; method in brief: as §1
Heterodera zeae [25] = assay: Nematicidal activity against Heterodera zeae infective stage larvae assessed as nematode mortality at 0.25% under dark conditions measured 24 hr post dose by stereoscopic microscopy; format: functional; method in brief: as §1
Heterodera zeae [26] = assay: Nematicidal activity against Heterodera zeae infective stage larvae assessed as nematode mortality at 0.5% under dark conditions measured 24 hr post dose by stereoscopic microscopy; format: functional; method in brief: as §1
Heterodera zeae [27] = assay: Nematicidal activity against Heterodera zeae infective stage larvae assessed as nematode mortality at 1% under dark conditions measured 72 hr post dose by stereoscopic microscopy; format: functional; method in brief: as §1
Heterodera zeae [28] = assay: Nematicidal activity against Heterodera zeae infective stage larvae assessed as nematode mortality at 1% under dark conditions measured 48 hr post dose by stereoscopic microscopy; format: functional; method in brief: as §1
Heterodera zeae [29] = assay: Nematicidal activity against Heterodera zeae infective stage larvae assessed as nematode mortality at 1% under light conditions measured 72 hr post dose by stereoscopic microscopy; format: functional; method in brief: as §1
Heterodera zeae [30] = assay: Nematicidal activity against Heterodera zeae infective stage larvae assessed as nematode mortality at 1% under light conditions measured 48 hr post dose by stereoscopic microscopy; format: functional; method in brief: as §1
Heterodera zeae [31] = assay: Nematicidal activity against Heterodera zeae infective stage larvae assessed as nematode mortality at 0.125% under dark conditions measured 72 hr post dose by stereoscopic microscopy; format: functional; method in brief: as §1
Heterodera zeae [32] = assay: Nematicidal activity against Heterodera zeae infective stage larvae assessed as nematode mortality at 0.25% under dark conditions measured 72 hr post dose by stereoscopic microscopy; format: functional; method in brief: as §1
Heterodera zeae [33] = assay: Nematicidal activity against Heterodera zeae infective stage larvae assessed as nematode mortality at 0.5% under dark conditions measured 72 hr post dose by stereoscopic microscopy; format: functional; method in brief: as §1
Heterodera zeae [34] = assay: Nematicidal activity against Heterodera zeae infective stage larvae assessed as nematode mortality at 0.5% under dark conditions measured 48 hr post dose by stereoscopic microscopy; format: functional; method in brief: as §1
Heterodera zeae [35] = assay: Nematicidal activity against Heterodera zeae infective stage larvae assessed as nematode mortality at 0.125% under light conditions measured 72 hr post dose by stereoscopic microscopy; format: functional; method in brief: as §1
Heterodera zeae [36] = assay: Nematicidal activity against Heterodera zeae infective stage larvae assessed as nematode mortality at 0.25% under light conditions measured 72 hr post dose by stereoscopic microscopy; format: functional; method in brief: as §1

| Structure (SMILES) | mortality (Heterodera zeae [1]) [%] | mortality (Heterodera zeae [2]) [%] | mortality (Heterodera zeae [3]) [%] | mortality (Heterodera zeae [4]) [%] | mortality (Heterodera zeae [5]) [%] | mortality (Heterodera zeae [6]) [%] | mortality (Heterodera zeae [7]) [%] | mortality (Heterodera zeae [8]) [%] | mortality (Heterodera zeae [9]) [%] | Activity (Heterodera zeae [10]) | Activity (Heterodera zeae [11]) | Activity (Heterodera zeae [12]) | Activity (Heterodera zeae [13]) | Activity (Heterodera zeae [14]) | Activity (Heterodera zeae [15]) | Activity (Heterodera zeae [16]) | Activity (Heterodera zeae [17]) | Activity (Heterodera zeae [18]) | Activity (Heterodera zeae [19]) | Activity (Heterodera zeae [20]) | other results |
| --- | --- | --- | --- | --- | --- | --- | --- | --- | --- | --- | --- | --- | --- | --- | --- | --- | --- | --- | --- | --- | --- |
| CCCCCCCCCCCCCC(=O)O [MYRISTIC ACID] | 50 | 30 | 50 | 20 | 20 | 20 | 20 | 30 | 40 | inactive | inactive | inactive | inactive | inactive | inactive | inactive | inactive | inactive | inactive | inactive | Activity (Heterodera zeae [21]): inactive; mortality (Heterodera zeae [22]): 20%; mortality (Heterodera zeae [23]): 30%; mortality (Heterodera zeae [24]): 20%; mortality (Heterodera zeae [25]): 30%; mortality (Heterodera zeae [26]): 50%; mortality (Heterodera zeae [27]): 90%; mortality (Heterodera zeae [28]): 60%; mortality (Heterodera zeae [29]): 80%; mortality (Heterodera zeae [30]): 50%; mortality (Heterodera zeae [31]): 50%; mortality (Heterodera zeae [32]): 80%; mortality (Heterodera zeae [33]): 80%; mortality (Heterodera zeae [34]): 50%; mortality (Heterodera zeae [35]): 40%; mortality (Heterodera zeae [36]): 50% |
| CCCCCCCCCCCCCCCC(=O)O [PALMITIC ACID] | 70 | 50 | 80 | 0 | 10 | 0 | 0 | 0 | 0 | inactive | inactive | inactive | inactive | inactive | inactive | inactive | inactive | inactive | inactive | inactive | Activity (Heterodera zeae [21]): inactive; mortality (Heterodera zeae [22]): 0%; mortality (Heterodera zeae [23]): 20%; mortality (Heterodera zeae [24]): 0%; mortality (Heterodera zeae [25]): 0%; mortality (Heterodera zeae [26]): 0%; mortality (Heterodera zeae [27]): 80%; mortality (Heterodera zeae [28]): 80%; mortality (Heterodera zeae [29]): 80%; mortality (Heterodera zeae [30]): 70%; mortality (Heterodera zeae [31]): 50%; mortality (Heterodera zeae [32]): 70%; mortality (Heterodera zeae [33]): 70%; mortality (Heterodera zeae [34]): 50%; mortality (Heterodera zeae [35]): 0%; mortality (Heterodera zeae [36]): 50% |
